We go through 17 compounds from ChEMBL document CHEMBL4732170, “Discovery of Small-Molecule Antagonists of the PWWP Domain of NSD2” (J Med Chem, 2021).

Calls of active or inactive are those of the source. The calls are words filed in the database; no cut-off is given here.

Test [1] has as its target T1, Histone-lysine N-methyltransferase NSD2 (Homo sapiens) (UniProt O96028).
T1 sequence (whole entry): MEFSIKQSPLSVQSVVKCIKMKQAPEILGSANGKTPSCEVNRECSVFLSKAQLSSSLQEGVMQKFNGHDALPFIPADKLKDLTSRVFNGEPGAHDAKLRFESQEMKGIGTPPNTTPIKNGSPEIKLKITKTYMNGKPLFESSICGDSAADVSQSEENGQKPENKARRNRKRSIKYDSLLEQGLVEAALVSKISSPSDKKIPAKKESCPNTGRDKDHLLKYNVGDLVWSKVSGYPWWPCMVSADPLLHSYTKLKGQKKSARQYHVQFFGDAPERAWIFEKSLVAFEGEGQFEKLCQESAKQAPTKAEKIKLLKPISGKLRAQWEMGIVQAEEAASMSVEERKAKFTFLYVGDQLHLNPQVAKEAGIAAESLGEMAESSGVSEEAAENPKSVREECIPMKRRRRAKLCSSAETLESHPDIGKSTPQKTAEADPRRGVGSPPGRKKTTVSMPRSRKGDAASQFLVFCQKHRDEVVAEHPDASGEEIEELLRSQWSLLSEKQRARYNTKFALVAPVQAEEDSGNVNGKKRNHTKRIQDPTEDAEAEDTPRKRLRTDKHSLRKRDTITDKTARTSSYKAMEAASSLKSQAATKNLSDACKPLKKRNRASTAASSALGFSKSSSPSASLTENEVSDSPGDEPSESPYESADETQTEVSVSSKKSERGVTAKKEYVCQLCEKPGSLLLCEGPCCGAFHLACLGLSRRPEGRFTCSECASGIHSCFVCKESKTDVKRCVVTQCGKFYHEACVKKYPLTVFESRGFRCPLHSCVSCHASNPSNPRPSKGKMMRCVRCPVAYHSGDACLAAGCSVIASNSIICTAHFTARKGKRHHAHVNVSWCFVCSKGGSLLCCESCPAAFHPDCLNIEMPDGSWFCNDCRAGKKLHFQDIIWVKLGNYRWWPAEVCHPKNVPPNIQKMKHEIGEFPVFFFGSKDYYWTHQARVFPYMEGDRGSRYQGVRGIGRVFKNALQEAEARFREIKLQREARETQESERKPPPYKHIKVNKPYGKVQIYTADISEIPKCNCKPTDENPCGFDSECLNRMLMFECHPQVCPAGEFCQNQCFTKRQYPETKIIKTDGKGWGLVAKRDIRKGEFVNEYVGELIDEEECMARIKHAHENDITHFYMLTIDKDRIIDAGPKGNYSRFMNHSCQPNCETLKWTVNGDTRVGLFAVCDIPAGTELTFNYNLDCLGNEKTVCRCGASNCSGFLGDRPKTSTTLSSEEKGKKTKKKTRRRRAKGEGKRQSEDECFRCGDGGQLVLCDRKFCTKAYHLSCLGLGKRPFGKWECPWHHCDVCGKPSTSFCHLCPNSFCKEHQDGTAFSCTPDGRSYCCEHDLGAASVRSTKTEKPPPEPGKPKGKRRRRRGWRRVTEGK
Kind of test: (§1) Binding affinity to NSD2 PWWP1 domain (unknown origin) assessed as dissociation constant by surface plasmon resonance analysis. In short, it runs like this: (§2)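 SPR in single-cycle kinetics, HBS-EP buffer (20 mM HEPES pH 7.4, 150 mM NaCl, 3 mM EDTA, 0.05% Tween-20) with 5% DMSO. Ten concentrations from 200 μM top, twofold dilutions. Contact time 60 s, dissociation 120 s, flow 75 μL/min; Kd derived.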

The target of test [2] is T1, Histone-lysine N-methyltransferase NSD2 (Homo sapiens). Kind of test: Binding affinity to NSD2 PWWP1 domain (unknown origin) assessed as change in aggregation temperature at 500 uM by heating at 25 to 85 degC by differential static light scattering method. Particulars: for deltaT: filed as antagonist.
Test [3] deals with T2, Histone-lysine N-methyltransferase NSD2 (Homo sapiens, UniProt O96028).
T2 sequence (O96028 whole entry): T1 sequence (whole entry)
The test is described as §1. In outline:
as §2

Regarding `CC(C)N(Cc1ccc(F)cc1)C(=O)c1ccc(C#N)cc1`, the outcome in test [1] and in test [2] was inactive. For `N#Cc1ccc(C(=O)N2CCCC2c2ccccc2)cc1` (configuration not stated), the Kd in test [3] came out at 110 µM. Besides, in test [2], the deltaT came out at 2.4 °C. As to `N#Cc1ccc(C(=O)N(Cc2ccc(F)cc2)C2CC2)cc1`, the Kd in test [3] was 7 µM. Turning to `O=C(c1ccccc1)N1CCCC1c1ccccc1` (configuration not stated), the outcome in test [1] and in test [2] was inactive.

With `Cc1ccc(C(=O)N2CCCC2c2ccc(Cl)cc2)cc1` (configuration not stated), the outcome in test [1] and in test [2] was inactive. Turning to `COC(=O)c1ccc(C(=O)N2CCCC2c2ccc(F)cc2)cc1` (configuration not stated), the Kd in test [3] worked out at 173 µM. The deltaT in test [2] is 1.4 °C. For `N#Cc1ccc(C(=O)N(CC2CCOC2)C2CC2)cc1` (configuration not stated) the same measures were 5.7 µM and 5.4 °C. For `N#Cc1ccc(C(=O)N2CCCC2c2ccncc2)cc1` (configuration not stated) the same measures were 160 µM and 2.8 °C.

In the case of `COc1ccc(C2CCCN2C(=O)c2ccc(C#N)cc2)cc1` (configuration not stated), the Kd in test [3] amounted to 208 µM. For the same compound, in test [2], the deltaT amounted to 2.4 °C. Taken in the same sequence, the figures for `CN(Cc1ccc(F)cc1)C(=O)c1ccc(C#N)cc1` were 74 µM and 2 °C.

With `N#Cc1ccc(C(=O)N(Cc2ccc(F)cc2)C2CCCCC2)cc1`, the result in test [1] and in test [2] was inactive. In the case of `O=C(c1ccc(N2CNC=N2)cc1)N1CCCC1c1ccc(F)cc1` (configuration not stated), the Kd in test [3] was found to be 297 µM. In test [2], the deltaT came to 1.2 °C. On to `N#Cc1ccc(C(=O)N(Cc2ccc(F)cc2)C2CCC2)cc1`, for which, in test [3], the Kd worked out at 114 µM. In addition, the deltaT in test [2] was determined as 1.1 °C. Taken in the same sequence, the figures for `N#Cc1ccc(C(=O)N2CCCC2c2ccc3c(c2)OCCO3)cc1` (configuration not stated) were 138 µM and 2.7 °C.

With `N#Cc1ccc(C(=O)N2CCCC2c2ccc(Cl)cc2)cc1` (configuration not stated), the Kd in test [3] was found to be 175 µM.

Take `N#Cc1ccc(C(=O)NCc2ccc(F)cc2)cc1`: the result in test [1] and in test [2] was inactive. With `N#Cc1ccc(C(=O)N2CCCC2c2ccsc2)cc1` (configuration not stated), the Kd in test [3] stood at 178 µM. In addition, the deltaT in test [2] worked out at 2.2 °C.
